# Test results taken from ChEMBL document CHEMBL4152234, “Aminobenzothiazole derivatives stabilize the thermolabile p53 cancer mutant Y220C and show anticancer activity in p53-Y220C cell lines” (Eur J Med Chem, 2018).
# Tests used:
# Assay type in all cases: cell-based
# [1] = biological target: T1, Cellular tumor antigen p53 (Homo sapiens, UniProt P04637); experiment: Activation of p53 in human NUGC4 cells assessed as change in EGFR mRNA level at 60 uM after 18 hrs by RT-PCR method relative to control; details: read-out: FC
# Method in brief: (§1)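 p53 signaling qPCR array of 84 p53-pathway genes. Cells were treated in 6-well plates for 18 h with 0.5% DMSO in compound and control samples. Total RNA was extracted and fold-changes were obtained by the ΔΔCt method against untreated control, with β2-microglobulin (B2M) as housekeeping gene. Two independent biological replicates per cell line.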
# [2] = biological target: T1, Cellular tumor antigen p53; experiment: Activation of p53 in human NUGC4 cells assessed as change in TP53AIP1 mRNA level at 60 uM after 18 hrs by RT-PCR method relative to control; details: read-out: FC
# [3] = tested on: Cellular tumor antigen p53 (Homo sapiens), P04637 [Y220C]; experiment: Activation of p53 Y220C mutant in human NUGC3 cells assessed as change in STAT1 mRNA level at 60 uM after 18 hrs by RT-PCR method relative to control
# Method in brief: (§2)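 p53 signalling qPCR array covering 84 p53 pathway genes. Cells were exposed for 18 h, and compound and control wells both held 0.5% DMSO. Total RNA was extracted and purified. Fold-changes were calculated by the ΔΔCt method against the untreated sample, with β2-microglobulin (B2M) as the housekeeping gene. Each cell line was run in two independent biological replicates.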
# [4] = biological target: T1, Cellular tumor antigen p53; experiment: Activation of p53 in human NUGC4 cells assessed as change in IGF1R mRNA level at 60 uM after 18 hrs by RT-PCR method relative to control; details: read-out: FC; method in brief: as §1
# [5] = biological target: T1, Cellular tumor antigen p53; experiment: Activation of p53 in human NUGC4 cells assessed as change in S1AH1 mRNA level at 60 uM after 18 hrs by RT-PCR method relative to control; details: read-out: FC
# [6] = biological target: T1, Cellular tumor antigen p53; experiment: Activation of p53 in human NUGC4 cells assessed as change in CCNG1 mRNA level at 60 uM after 18 hrs by RT-PCR method relative to control; details: read-out: FC; method in brief: as §1
# [7] = tested on: Cellular tumor antigen p53 (Homo sapiens), P04637 [Y220C]; experiment: Activation of p53 Y220C mutant in human NUGC3 cells assessed as change in WT1 mRNA level at 60 uM after 18 hrs by RT-PCR method relative to control; method in brief: as §2
# [8] = tested on: Cellular tumor antigen p53 (Homo sapiens), P04637 [Y220C]; experiment: Activation of p53 Y220C mutant in human NUGC3 cells assessed as change in TP53 mRNA level at 60 uM after 18 hrs by RT-PCR method relative to control; method in brief: as §2
# [9] = biological target: T1, Cellular tumor antigen p53; experiment: Activation of p53 in human NUGC4 cells assessed as change in E2F3 mRNA level at 60 uM after 18 hrs by RT-PCR method relative to control; details: read-out: FC; method in brief: as §1
# [10] = biological target: T1, Cellular tumor antigen p53; experiment: Activation of p53 in human NUGC4 cells assessed as change in MDM4 mRNA level at 60 uM after 18 hrs by RT-PCR method relative to control; details: read-out: FC; method in brief: as §1
# [11] = tested on: Cellular tumor antigen p53 (Homo sapiens), P04637 [Y220C]; experiment: Activation of p53 Y220C mutant in human NUGC3 cells assessed as change in KRAS mRNA level at 60 uM after 18 hrs by RT-PCR method relative to control; method in brief: as §2
# [12] = tested on: Cellular tumor antigen p53 (Homo sapiens), P04637 [Y220C]; experiment: Activation of p53 Y220C mutant in human NUGC3 cells assessed as change in TP53AIP1 mRNA level at 60 uM after 18 hrs by RT-PCR method relative to control; method in brief: as §2
# [13] = biological target: T1, Cellular tumor antigen p53; experiment: Activation of p53 in human NUGC4 cells assessed as change in RELA mRNA level at 60 uM after 18 hrs by RT-PCR method relative to control; details: read-out: FC
# [14] = tested on: Cellular tumor antigen p53 (Homo sapiens), P04637 [Y220C]; experiment: Activation of p53 Y220C mutant in human NUGC3 cells assessed as change in CRADD mRNA level at 60 uM after 18 hrs by RT-PCR method relative to control
# Method in brief: (§3)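 p53 signalling qPCR array covering 84 genes. Cells were exposed for 18 h, with 0.5% DMSO in both compound and control samples. Total RNA was extracted and purified. Fold-changes were calculated by ΔΔCt using β2-microglobulin (B2M) as the housekeeping gene. Two independent biological replicates were run per cell line.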
# [15] = tested on: Cellular tumor antigen p53 (Homo sapiens), P04637 [Y220C]; experiment: Activation of p53 Y220C mutant in human NUGC3 cells assessed as change in CASP9 mRNA level at 60 uM after 18 hrs by RT-PCR method relative to control; method in brief: as §3
# [16] = biological target: T1, Cellular tumor antigen p53; experiment: Activation of p53 in human NUGC4 cells assessed as change in TADA3 mRNA level at 60 uM after 18 hrs by RT-PCR method relative to control; details: read-out: FC
# [17] = tested on: Cellular tumor antigen p53 (Homo sapiens), P04637 [Y220C]; experiment: Activation of p53 Y220C mutant in human NUGC3 cells assessed as change in CDK1 mRNA level at 60 uM after 18 hrs by RT-PCR method relative to control; method in brief: as §3
# [18] = biological target: T1, Cellular tumor antigen p53; experiment: Activation of p53 in human NUGC4 cells assessed as change in PIDD1 mRNA level at 60 uM after 18 hrs by RT-PCR method relative to control; details: read-out: FC
# [19] = tested on: Cellular tumor antigen p53 (Homo sapiens), P04637 [Y220C]; experiment: Activation of p53 Y220C mutant in human NUGC3 cells assessed as change in EGR1 mRNA level at 60 uM after 18 hrs by RT-PCR method relative to control; method in brief: as §3
# [20] = biological target: T1, Cellular tumor antigen p53; experiment: Activation of p53 in human NUGC4 cells assessed as change in CASP9 mRNA level at 60 uM after 18 hrs by RT-PCR method relative to control; details: read-out: FC; method in brief: as §1
# [21] = tested on: Cellular tumor antigen p53 (Homo sapiens), P04637 [Y220C]; experiment: Activation of p53 Y220C mutant in human NUGC3 cells assessed as change in CCNH mRNA level at 60 uM after 18 hrs by RT-PCR method relative to control; method in brief: as §3
# [22] = tested on: Cellular tumor antigen p53 (Homo sapiens), P04637 [Y220C]; experiment: Activation of p53 Y220C mutant in human NUGC3 cells assessed as change in BAX mRNA level at 60 uM after 18 hrs by RT-PCR method relative to control; method in brief: as §3
# [23] = tested on: Cellular tumor antigen p53 (Homo sapiens), P04637 [Y220C]; experiment: Activation of p53 Y220C mutant in human NUGC3 cells assessed as change in CCNB1 mRNA level at 60 uM after 18 hrs by RT-PCR method relative to control; method in brief: as §3
# [24] = tested on: Cellular tumor antigen p53 (Homo sapiens), P04637 [Y220C]; experiment: Activation of p53 Y220C mutant in human NUGC3 cells assessed as change in ESR1 mRNA level at 60 uM after 18 hrs by RT-PCR method relative to control; method in brief: as §3
# [25] = tested on: Cellular tumor antigen p53 (Homo sapiens), P04637 [Y220C]; experiment: Activation of p53 Y220C mutant in human NUGC3 cells assessed as change in S1AH1 mRNA level at 60 uM after 18 hrs by RT-PCR method relative to control; method in brief: as §2
# [26] = biological target: T1, Cellular tumor antigen p53; experiment: Activation of p53 in human NUGC4 cells assessed as change in GML mRNA level at 60 uM after 18 hrs by RT-PCR method relative to control; details: read-out: FC; method in brief: as §1
# [27] = tested on: Cellular tumor antigen p53 (Homo sapiens), P04637 [Y220C]; experiment: Activation of p53 Y220C mutant in human NUGC3 cells assessed as change in TNF mRNA level at 60 uM after 18 hrs by RT-PCR method relative to control; method in brief: as §2
# [28] = biological target: T1, Cellular tumor antigen p53; experiment: Activation of p53 in human NUGC4 cells assessed as change in CDK4 mRNA level at 60 uM after 18 hrs by RT-PCR method relative to control; details: read-out: FC; method in brief: as §1
# [29] = tested on: Cellular tumor antigen p53 (Homo sapiens), P04637 [Y220C]; experiment: Activation of p53 Y220C mutant in human NUGC3 cells assessed as change in MLH1 mRNA level at 60 uM after 18 hrs by RT-PCR method relative to control; method in brief: as §2
structure (smiles),measurement,setting,value
CCNC(=O)c1c(O)c(I)c(-n2cccc2)c2sc(N(CC)CC)nc12,fold induction at 60 µM,[1],1
same,fold induction at 60 µM,[2],1
same,fold change (FC),[3],0.8
same,fold induction at 60 µM,[4],0.8
same,fold induction at 60 µM,[5],1.2
same,fold induction at 60 µM,[6],1
same,fold change (FC),[7],1.5
same,fold change (FC),[8],0.7
same,fold induction at 60 µM,[9],0.7
same,fold induction at 60 µM,[10],0.9
same,fold change (FC),[11],1.2
same,fold change (FC),[12],1.5
same,fold induction at 60 µM,[13],0.8
same,fold change (FC),[14],1.1
same,fold change (FC),[15],1
same,fold induction at 60 µM,[16],1
same,fold change (FC),[17],1.5
same,fold induction at 60 µM,[18],0.8
same,fold change (FC),[19],1
same,fold induction at 60 µM,[20],1
same,fold change (FC),[21],1.4
same,fold change (FC),[22],1.1
same,fold change (FC),[23],1.1
same,fold change (FC),[24],2.3
same,fold change (FC),[25],1.5
same,fold induction at 60 µM,[26],1.9
same,fold change (FC),[27],5.6
same,fold induction at 60 µM,[28],0.8
same,fold change (FC),[29],5.4
